Only some compounds are listed: those with a hit (about 4% of all), similar ones and a draw of the others.
OX1R antag-1 – antagonists of human orexin 1 receptor; O43613; CHO/OX1R cells, Fluo-8 calcium fluorescence, orexin A; inhibition, % at 5 µM; 330,000 compounds, 0.43% hits; AID 434989;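 active = inhibition above its plate's threshold, mean inhibition of all tested compounds on the plate plus 3 SD, cut at about 37% in these data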
TAAR1 agonist – agonists of human TAAR1; CHO RD-HGA16 TAAR1, Fluo-8 calcium fluorescence; vehicle wells 0%, saturating PEA agonist 100%; Q96RJ0; AID 624467; 360,000 compounds, 0.99% hits; activation, % at 3 µM;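 active = activation above the mean activation of all test compounds in the run plus 3 SD, cut at about 38% in these data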
Target sequence (Q96RJ0 whole entry, looked up): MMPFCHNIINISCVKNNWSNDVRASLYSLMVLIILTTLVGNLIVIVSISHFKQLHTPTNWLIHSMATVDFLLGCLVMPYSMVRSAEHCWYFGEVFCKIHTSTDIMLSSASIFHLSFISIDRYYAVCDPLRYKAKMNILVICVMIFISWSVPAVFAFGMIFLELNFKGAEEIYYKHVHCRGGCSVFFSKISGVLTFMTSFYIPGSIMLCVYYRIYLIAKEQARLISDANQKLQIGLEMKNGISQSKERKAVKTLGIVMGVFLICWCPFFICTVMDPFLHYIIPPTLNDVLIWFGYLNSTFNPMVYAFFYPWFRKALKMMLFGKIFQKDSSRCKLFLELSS
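test system = CHO RD-HGA16 cells carrying human TAAR1 plus Gα16 | schedule = 17-24 h seeding, 75 min 37 °C dye, 30 min RT | compound dosing = 3 µM single concentration | control set = DMSO and PEA EC100 | replicates = n 1 | signal = Fluo-8 fluorescence, 5 s baseline then 140 s kinetic read | measure = percent activation vs PEA EC100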
OX1R antag-2 – antagonists of human orexin 1 receptor (OX1R); O43613; OX1R-expressing cells, FRET antagonist read-out; inhibition, % at 6.6 µM; 330,000 compounds, 1.8% hits; AID 485270; in the data active = inhibition mostly above about 38%, no sharp cut-off; inactive = mostly below about 40%
TAAR1 antag – human TAAR1 antagonism. 360,000 compounds, 1.5% hits. Q96RJ0. CHO RD-HGA16 TAAR1, Fluo-8 calcium fluorescence, antagonist. AID 624466. inhibition, % at 3 µM;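 active = inhibition above a per-plate cutoff, the mean inhibition of test compounds on that plate plus 3 SD, cut at about 49% in these data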
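Test system – hTAAR1-expressing CHO RD-HGA16 cells, Gα16-coupled · Also added – β-PEA at EC80 concentration, post-compound challenge · Compound – 3 µM, single point · Incubation – dye loading 75 min at 37 °C, then 30 min room temperature · Measured by – Fluo-8 intracellular calcium dye fluorescence, real-time kinetic reads · Benchmarks – vehicle and agonist controls · Replicates – singlicate, one well per test compound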
CHO parental Ca – counter-screen: ATP calcium response change in parental CHO cells; inhibition, % at 5.6 µM; parental CHO-K1, ATP-induced calcium, Fluo-8 fluorescence; 330,000 compounds, 0.63% hits;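 active = inhibition above that plate's mean sample inhibition plus 3 SD, cut at about 26% in these data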
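test system = CHO parental line | reagent = ATP stimulus | measured by = intracellular calcium via Fluo-8 no-wash fluorescent dye | control set = ATP and no-ATP DMSO wells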
Numbers stand for hits; . = inactive; / = no result given.

SMILES	OX1R antag-1	TAAR1 agonist	OX1R antag-2	TAAR1 antag	CHO parental Ca
Cc1ccc(NC(=O)COC(=O)C2(c3ccc(Cl)cc3)CCCC2)cc1	.	.	.	58	.
CN(C)c1ccc2nc3c(=O)[nH]c(=O)nc-3n(CC(O)C(O)C(O)CO)c2c1 (stereo not drawn)	.	.	74	.	.
COc1ccc(/C=N/NC(=O)CCCOc2ccc(Cl)cc2Cl)cc1[N+](=O)[O-]	.	.	.	48.8	.
COC(=O)CN(c1ccc(OC)cc1)S(=O)(=O)c1ccc(OC)c(OC)c1	.	.	.	.	.
CCC(CC)C(=O)Nc1cccc(C(=O)Nc2ccc(S(=O)(=O)Nc3ccc(C)cc3)cc2)c1	55	.	54	.	.
Cc1ccc(C(=O)Nc2ccc3nccnc3c2)cc1	.	.	.	.	.
Brc1ccc2c(c1)OCCOCCOc1cc(Br)ccc1OCCOCCOCCO2	72	/	.	/	57
CN(C)CCN(C(=O)c1ccc(S(=O)(=O)N2CCCC2)cc1)c1nc2ccc(Br)cc2s1	.	.	.	.	.
COc1ccc(C2(c3ccc(OC)cc3)NC(=O)N(CC(=O)NCC(C)c3ccccc3)C2=O)cc1 (stereo not drawn)	.	.	.	56.7	.
CC(=O)NS(=O)(=O)c1ccc2c(c1)C(=O)c1cc(S(=O)(=O)NC(C)=O)ccc1-2	.	.	58	.	.
CCOC(=O)C1CCCN(C(=O)Cc2c(C(=O)O)[nH]c3ccccc23)C1 (stereo not drawn)	.	39	.	.	.
CCC(=O)c1ccc(OCC(O)CNC(C)c2ccccc2)cc1 (stereo not drawn)	.	.	.	.	.
O=C(O)c1ccc(N2C(=O)/C(=C/C=C/c3ccccc3)SC2=S)cc1	.	.	.	.	.
O=C(CN1C(=O)c2ccccc2C1=O)NCc1ccc(F)cc1	.	.	.	.	.
CCCCN(CC)CCNC(=O)c1cc2c(C)nc3ccccc3c2o1	.	.	.	.	.
Cc1ccccc1NC(=O)N(C)[C@H]1C[C@H]2c3[nH]c4c(-c5ccc6c(c5)OCO6)cccc4c3CCN2C(=O)[C@H]1[C@H](C)O	/	.	/	.	/
Nc1[nH]c(C(=O)c2ccccc2)c(-c2cccc3ccccc23)c1C(=O)NC1CCCCC1	/	.	/	.	/
CC1(Br)C(Sc2ccccc2[N+](=O)[O-])=Nc2ccccc21 (stereo not drawn)	/	.	/	.	/
COCCOc1ccc(C(F)(F)F)cc1NC(=O)c1ccc(C)cc1	.	.	.	.	39
CCCCCCCCCCCCCCCC[n+]1ccc(C(N)=O)cc1	78.4	.	.	.	97.6
CCCc1ccc(C(C)NC(=S)NCc2ccc(F)cc2)cc1 (stereo not drawn)	.	58	.	70	33
CNC(=O)N(O)C1N(/N=C/c2ccc(N(C)C)cc2)C(=S)SC1(C)C (stereo not drawn)	.	.	.	.	.
O=C(Nc1ccc(Br)c2ccccc12)c1ccc2ccccc2c1O	.	.	41.4	.	.
CCc1cccc(NC(=O)C2CCCN(S(=O)(=O)c3cccs3)C2)c1 (stereo not drawn)	.	.	52.1	.	.
CCN(CC)c1ccc(NC(=O)/C=C\c2ccccc2Cl)cc1	.	.	40	.	.
SMILES	OX1R antag-1	TAAR1 agonist	OX1R antag-2	TAAR1 antag	CHO parental Ca
O=C1NC[C@H](c2ccccc2)N(CCc2cccc3ccccc23)C1=O	.	.	.	.	.
C=CC[C@H](CC(=O)OC(C)(C)C)C(=O)OC[C@@H]1CCCN1C(=O)[C@H](CC=C)CC(=O)N[C@H](CO)Cc1ccccc1	.	.	.	.	.
O=C(c1ccco1)N1CCN(C(c2ccccc2Cl)c2nnnn2Cc2cccs2)CC1 (stereo not drawn)	.	.	.	59	.
O=C(/C=C/c1cccs1)c1ccc(NC(=O)c2cccc(Br)c2)cc1	.	.	.	55	.
O=C(COC(=O)c1ccc(Br)o1)Nc1ncc([N+](=O)[O-])s1	.	.	41	.	.
CCc1nc2n(n1)C(O)c1cc([N+](=O)[O-])ccc1S2 (stereo not drawn)	.	.	46	.	.
COc1ccccc1N1CCN(C(=O)C2CCCN(S(=O)(=O)c3ccc4c(c3)CCCN4C(C)=O)C2)CC1 (stereo not drawn)	.	.	.	68	.
O=C(O)C1CSCN1S(=O)(=O)c1cccc2nsnc12 (stereo not drawn)	.	.	41	.	.
O=C(N/C(=C\c1ccc([N+](=O)[O-])cc1)C(=O)N1CCCCC1)c1ccccc1	.	.	74.8	.	.
COc1ccc(S(=O)(=O)Nc2ccc(F)cc2)cc1N(C)S(=O)(=O)c1ccc(Cl)cc1	.	.	.	.	.
Cc1cc(/C=C2\NC(=S)N(C)C2=O)ccc1N1CCCC1	72.1	142.3	.	82.5	52.9
CCOC(=O)c1ccc(S(=O)(=O)Nc2ccccc2-c2nnn(CC)n2)cc1	/	.	/	52.9	/
COc1ccc(OCC(=O)Nc2ccc(N3CCN(C(=O)c4ccccc4)CC3)c(Cl)c2)cc1	.	.	.	.	43
O=c1c(-c2nnc(SCc3ccc(Cl)cc3)o2)cccn1Cc1ccccc1	.	.	39.8	.	.
COc1ccc(NC(=O)COc2ccc(N(C)S(=O)(=O)c3ccc(Cl)cc3)cc2)cc1OC	51	.	45	61	90
CCOc1cccc(-c2c(C(=O)N/N=C/c3ccc(C)s3)nnn2-c2nonc2N)c1	.	53	.	.	.
COc1ccc(C2(C)NC(=O)N(CC(=O)Nc3ccc(-c4nc5ccc(C)cc5s4)cc3)C2=O)cc1 (stereo not drawn)	.	.	.	.	29
Oc1ccccc1-c1nc(NCc2ccco2)c2ccccc2n1	.	.	39.6	.	.
O=C(NC1CCCCC1)C1CCCN1S(=O)(=O)c1cccc2nsnc12 (stereo not drawn)	.	.	60	.	.
CS(=O)(=O)c1ccc(Nc2nc(C(N)Cc3ccc(C(F)(F)F)cc3)cs2)cc1 (stereo not drawn)	/	.	/	.	/
CCc1nn2c(=O)c(S(=O)(=O)Nc3ccc(C(C)C)cc3)c(C)nc2s1	.	.	.	.	.
O=C(O)C1C2CCC(C2)C1C(=O)Nc1cc(F)ccc1F (stereo not drawn)	.	.	.	.	.
O=C(NCCC1=CCCCC1)C1CCN(S(=O)(=O)c2ccccc2)CC1	.	.	.	.	.
O=C(NC(Cc1c[nH]c2ccccc12)C(=O)N1CCOCC1)c1cccs1 (stereo not drawn)	.	.	.	.	.
CC(C)(C)OC(=O)NCc1ccc(NC(=O)c2nc[nH]c2C(=O)NCCNC(=O)c2[nH]cnc2C(=O)Nc2ccc(CNC(=O)OC(C)(C)C)cc2)cc1	.	/	.	/	.
COc1cc(N2CCC(O)CC2)ccc1Nc1cc(Nc2ccccc2S(=O)(=O)C(C)C)c2cc[nH]c2n1	/	.	/	.	/
O=S(=O)(c1ccc(F)cc1)N1CCCc2nc(-c3ccc(F)cc3)ccc21	/	.	/	.	/
CC(=O)N1CCOc2ccc(S(=O)(=O)NC[C@H]3O[C@@H](n4cnc5c(N)ncnc54)[C@H](O)[C@@H]3O)cc21	.	.	.	.	.

Compound activity as filed in PubChem.
